For experiment [1], the system named is Mus musculus. Put plainly: Activity in ICR mice (Mus musculus) infected with Plasmodium berghei NK65 after 4 days at 25 mg/kg/day, intraperitoneally assessed as mean survival days. Format: functional. The settings on record: route intraperitoneal. The gist of the method: (§1)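 Peters' 4-day suppressive test; P. berghei NK65 (drug-sensitive) in groups of five ICR mice; compound given daily for 4 days, ip or po at the stated mg kg-1 day-1. Mice followed after treatment ends; mean survival days recorded against untreated infected controls.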

For another experiment, the system named is Plasmodium falciparum. Put plainly: Antimalarial activity against chloroquine-resistant Plasmodium falciparum K1. Format: functional, organism-based. In short, it runs like this:
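P. falciparum K1 (chloroquine-resistant) tested in vitro by the Desjardins method; activity given as EC50.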

Experiment [2] concerns L6. Put plainly: Cytotoxicity against rat L6 cell line. Format: functional, cell-based. In short, it runs like this: (§2)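 Rat skeletal myoblast L-6 line used for cytotoxicity; EC50 determined. Antiplasmodial EC50 was measured against chloroquine-resistant P. falciparum strain K1 in vitro by the Desjardins method. Selectivity index = EC50(L-6)/EC50(P. falciparum K1).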
Experiment [3] deals with L6. Put plainly: Selectivity index, EC50 for L6 cells/EC50 for Plasmodium falciparum K1. Format: functional. The gist of the method:
as §2

For experiment [4], the system named is Plasmodium berghei. Put plainly: Suppression of Plasmodium berghei NK65 infected ICR mice (Mus musculus) at 10 mg/kg/day intraperitoneal dose over 4 days. It is filed as functional. The gist of the method: (§3)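 Peters' 4-day suppressive test: ICR mice (five per group) infected with drug-sensitive P. berghei NK65, dosed daily for 4 days intraperitoneally or per os. Percent suppression = reduction of parasitemia in treated versus untreated infected control mice. Mice were observed after treatment to record mean survival days.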

The subject of experiment [5] is Plasmodium berghei. Put plainly: Suppression of Plasmodium berghei NK65 infected ICR mice (Mus musculus) at 25 mg/kg/day intraperitoneal dose over 4 days. It is filed as functional. In short, it runs like this: as §3
In experiment [6] the test system is Plasmodium berghei. Put plainly: Suppression of Plasmodium berghei NK65 infected ICR mice (Mus musculus) at 20 mg/kg/day intraperitoneal dose over 4 days. Format: functional. In short, it runs like this: as §3
For experiment [7], the system named is Plasmodium berghei. Put plainly: Suppression of Plasmodium berghei NK65 infected ICR mice (Mus musculus) at 40 mg/kg/day intraperitoneal dose over 4 days. It is filed as functional. The gist of the method: as §3
Experiment [8] concerns Mus musculus. Put plainly: Activity in ICR mice (Mus musculus) infected with Plasmodium berghei NK65 after 4 days at 10 mg/kg/day, intraperitoneally assessed as mean survival days. It is filed as functional. Conditions: route intraperitoneal. In short, it runs like this: as §1
Experiment [9] has as its system Mus musculus. Put plainly: Activity in ICR mice (Mus musculus) infected with Plasmodium berghei NK65 after 4 days at 20 mg/kg/day, intraperitoneally assessed as mean survival days. It is filed as functional. Conditions: route intraperitoneal. In short, it runs like this: as §1
The subject of experiment [10] is Mus musculus. Put plainly: Activity in ICR mice (Mus musculus) infected with Plasmodium berghei NK65 after 4 days at 40 mg/kg/day, intraperitoneally assessed as mean survival days. Format: functional. Conditions: route intraperitoneal. The gist of the method: as §1
The subject of experiment [11] is Plasmodium berghei. Put plainly: Suppression of Plasmodium berghei NK65 infected ICR mice (Mus musculus) at 100 mg/kg/day peroral dose over 4 days. Format: functional. The settings on record: route oral. The gist of the method: as §3
Experiment [12] deals with Mus musculus. Put plainly: Activity in ICR mice (Mus musculus) infected with Plasmodium berghei NK65 after 4 days at 100 mg/kg/day, perorally assessed as mean survival days. It is filed as functional. The settings on record: route oral. The gist of the method:
as §1

Structures are written as SMILES. pEC50: −log10 of the molar value.

Take `CCN1C(=O)/C(=C2\Sc3ccccc3N2C)S/C1=N\c1sc2cc(Cl)ccc2[n+]1C.[Cl-]`: the Activity in the experiment with Mus musculus [1] worked out at 5.5 days.
As a reminder, the pEC50 is −log10 of the EC50, conventionally taken in molar units. A low value points to a high EC50. Take `CCN1C(=O)/C(=c2/s/c(=C3/C=CC=CN3C)c(=O)n2CC)S/C1=N\c1sc2ccccc2[n+]1C.[Cl-]`: the figures for the pEC50 in the experiment with Plasmodium falciparum and in the experiment on L6 [2] were 7.66 and 4.85, respectively. Moreover, the Selectivity index in the experiment on L6 [3] is reported as 640. Also, the Activity in the experiment with Plasmodium berghei [4] worked out at 70.8%; in the experiment on Plasmodium berghei [5], 96.4%; in the experiment on Plasmodium berghei [6], 92.4%; with Plasmodium berghei [7], 97.8%; in the experiment on Mus musculus [8] it was 9.8 days; in the experiment with Mus musculus [1], 22 days. Besides, the Activity in the experiment on Mus musculus [9] was found to be 19 days; in the experiment on Mus musculus [10] it was 7.8 days.
In the case of `CCN1C(=O)/C(=c2/s/c(=C3/C=Cc4ccccc4N3C)c(=O)n2CC)S/C1=N\c1sc2cc(Cl)ccc2[n+]1C.[Cl-]`, the Activity in the experiment on Plasmodium berghei [5] was determined as 49.7%; in the experiment on Mus musculus [1], 7 days.
Compound `CCN(CC)CCCC(C)Nc1ccnc2cc(Cl)ccc12` (stereo not given) [CHLOROQUINE] had a pEC50 in the experiment on Plasmodium falciparum of 6.82. Moreover, the Activity turned out to be 90.6% in the experiment on Plasmodium berghei [4] and 22.7 days in the experiment on Mus musculus [8].
For the compound `CCN1C(=O)/C(=c2/s/c(=C3/C=CC=CN3C)c(=O)n2CC)S/C1=N\c1sc2cc(Cl)ccc2[n+]1C.[Cl-]`, the figures for the pEC50 with Plasmodium falciparum and in the experiment with L6 [2] were 8.00 and 4.34, respectively. The Selectivity index with L6 [3] amounted to 4600. The Activity is 41.7% with Plasmodium berghei [11]; 11.8 days in the experiment with Mus musculus [8]; 25.3 days in the experiment on Mus musculus [1]; 6.5 days with Mus musculus [12]; 20.3 days in the experiment on Mus musculus [9]; 7 days with Mus musculus [10].
In the case of `CCN1C(=O)/C(=c2/s/c(=C3/C=Cc4ccccc4N3C)c(=O)n2CC)S/C1=N\c1cccc[n+]1C.[Cl-]`, the Activity with Plasmodium berghei [5] stood at 78.4%; in the experiment on Mus musculus [1], 5.6 days.
Turning to `CCN1C(=O)/C(=c2/s/c(=C3/C=CC=CN3C)c(=O)n2CC)S/C1=N\c1sc2cc(F)ccc2[n+]1C.[Cl-]`, the Activity in the experiment on Plasmodium berghei [5] is 79.5%; in the experiment with Mus musculus [1], 10.8 days.
The corresponding values for `CCN1C(=O)/C(=c2/s/c(=C3/C=CC=CN3C)c(=O)n2CC)S/C1=N\c1sc2cc(OC)ccc2[n+]1C.[Cl-]` are 98.3% and 6.3 days.
Turning to `C=CC[n+]1ccccc1/C=c1\s/c(=C2/Sc3ccccc3N2C)c(=O)n1C.Cc1ccc(S(=O)(=O)[O-])cc1`, the pEC50 in the experiment with Plasmodium falciparum was 7.72; in the experiment on L6 [2], 4.00. Further, in the experiment with L6 [3], the Selectivity index was found to be 5000. Besides, the Activity with Plasmodium berghei [4] amounted to 27%.
In the case of `CCN1C(=O)/C(=C2\C=Cc3ccccc3N2C)S/C1=N\c1sc2cc(Cl)ccc2[n+]1C.[Cl-]`, the pEC50 is 8.36 in the experiment with Plasmodium falciparum and 4.96 in the experiment on L6 [2]. In the experiment on L6 [3], this compound registered a Selectivity index of 2500.
Regarding `CCN1C(=O)/C(=C2\C=Cc3ccccc3N2C)S/C1=N\c1cccc[n+]1C.[Cl-]`, the pEC50 was 8.23 in the experiment with Plasmodium falciparum and 3.92 in the experiment with L6 [2]. The Selectivity index with L6 [3] is recorded as 20000.
For the compound `CCN1C(=O)/C(=c2/s/c(=C3/SCCN3C)c(=O)n2CC)S/C1=N\c1sc2cc(Cl)ccc2[n+]1C.[Cl-]`, the figures for the pEC50 in the experiment on Plasmodium falciparum and in the experiment with L6 [2] were 7.64 and 4.92, respectively. The compound further gave a Selectivity index in the experiment with L6 [3] of 520. For the same compound, the Activity in the experiment with Mus musculus [1] was found to be 16 days.
For the compound `CCN1C(=O)/C(=c2/s/c(=C3/SCCN3C)c(=O)n2CC)S/C1=N\c1sc2cc(OC)ccc2[n+]1C.[Cl-]`, the Activity is 95% in the experiment on Plasmodium berghei [5] and 5 days in the experiment with Mus musculus [1].
Taken in the same sequence, the figures for `CCN1C(=O)/C(=c2/s/c(=C3/C=CC=CN3C)c(=O)n2CC)S/C1=N\c1scc(-c2ccc(Cl)cc2)[n+]1C.[Cl-]` were 95.6% and 5.3 days.
Regarding `CCn1c(=O)/c(=C2\C=CC=CN2C)s/c1=C1\S/C(=N\c2sc3cc(Cl)ccc3[n+]2C)N(C(C)C)C1=O.[Cl-]`, the Activity with Mus musculus [1] was 7.7 days.
For the compound `C=CCN1C(=O)/C(=c2/s/c(=C3/C=CC=CN3C)c(=O)n2CC)S/C1=N\c1sc2cc(Cl)ccc2[n+]1C.[Cl-]`, the Activity in the experiment with Plasmodium berghei [5] was 95.7%; in the experiment on Mus musculus [1], 18 days.
Take `C=CCN1C(=O)/C(=c2/s/c(=C3/SCCN3C)c(=O)n2CC)S/C1=N\c1sc2cc(Cl)ccc2[n+]1C.[Cl-]`: the Activity stood at 73.1% in the experiment on Plasmodium berghei [5] and 12.8 days in the experiment on Mus musculus [1].

Source of the values: ChEMBL document CHEMBL1138931, “Synthesis and antimalarial efficacy of aza-fused rhodacyanines in vitro and in the P. berghei mouse model” (J Med Chem, 2006).
